{"source": "paper PMC4824313", "about": "(Bioorganic & medicinal chemistry letters, 2016)", "key": {"rat mGlu1": {"target": "rat mGlu1 (Rattus norvegicus, UniProt P23385)", "sequence (P23385 19-1199)": "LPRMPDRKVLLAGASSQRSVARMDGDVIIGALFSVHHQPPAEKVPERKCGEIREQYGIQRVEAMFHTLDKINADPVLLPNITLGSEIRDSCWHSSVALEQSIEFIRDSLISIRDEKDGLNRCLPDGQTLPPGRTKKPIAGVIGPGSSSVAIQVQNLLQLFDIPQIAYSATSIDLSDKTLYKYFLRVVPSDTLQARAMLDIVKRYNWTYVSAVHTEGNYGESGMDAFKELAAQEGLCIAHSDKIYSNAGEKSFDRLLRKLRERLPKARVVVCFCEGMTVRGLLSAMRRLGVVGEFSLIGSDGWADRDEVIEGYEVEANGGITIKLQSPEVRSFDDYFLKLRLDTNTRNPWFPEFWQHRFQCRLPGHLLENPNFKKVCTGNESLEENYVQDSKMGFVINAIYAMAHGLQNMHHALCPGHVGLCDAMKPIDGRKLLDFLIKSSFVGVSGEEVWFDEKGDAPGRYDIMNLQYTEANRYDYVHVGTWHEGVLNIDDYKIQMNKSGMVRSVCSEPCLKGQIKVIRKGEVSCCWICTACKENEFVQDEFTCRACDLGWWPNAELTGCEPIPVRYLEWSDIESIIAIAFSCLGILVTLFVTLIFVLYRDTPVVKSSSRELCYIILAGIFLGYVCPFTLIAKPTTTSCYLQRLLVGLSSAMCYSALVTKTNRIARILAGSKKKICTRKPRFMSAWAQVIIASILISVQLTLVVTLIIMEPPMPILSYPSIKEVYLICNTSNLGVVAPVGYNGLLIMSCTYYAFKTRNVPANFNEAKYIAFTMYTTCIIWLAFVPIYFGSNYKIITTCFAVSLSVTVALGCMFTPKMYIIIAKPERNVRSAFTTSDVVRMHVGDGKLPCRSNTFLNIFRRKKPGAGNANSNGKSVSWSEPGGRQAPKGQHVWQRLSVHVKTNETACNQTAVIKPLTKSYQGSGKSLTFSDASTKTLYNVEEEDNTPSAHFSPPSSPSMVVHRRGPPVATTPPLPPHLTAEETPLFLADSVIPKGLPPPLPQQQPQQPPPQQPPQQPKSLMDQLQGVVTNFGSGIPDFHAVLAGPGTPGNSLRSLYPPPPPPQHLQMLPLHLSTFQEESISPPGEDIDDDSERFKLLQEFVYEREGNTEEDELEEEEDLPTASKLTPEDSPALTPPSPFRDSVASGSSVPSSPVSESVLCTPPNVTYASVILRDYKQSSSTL", "test": "rat mGlu1 calcium mobilization assay", "assay_type": "cell-based", "conditions": "for mGlu1 pIC50 (± SEM): Calcium mobilization assay, rat mGlu1, NAM; for mGlu1 NAM activity (in words): top concentration tested 30 μM"}, "rat mGlu5": {"target": "rat mGlu5 (Rattus norvegicus, UniProt P31424)", "sequence (P31424 21-1203)": "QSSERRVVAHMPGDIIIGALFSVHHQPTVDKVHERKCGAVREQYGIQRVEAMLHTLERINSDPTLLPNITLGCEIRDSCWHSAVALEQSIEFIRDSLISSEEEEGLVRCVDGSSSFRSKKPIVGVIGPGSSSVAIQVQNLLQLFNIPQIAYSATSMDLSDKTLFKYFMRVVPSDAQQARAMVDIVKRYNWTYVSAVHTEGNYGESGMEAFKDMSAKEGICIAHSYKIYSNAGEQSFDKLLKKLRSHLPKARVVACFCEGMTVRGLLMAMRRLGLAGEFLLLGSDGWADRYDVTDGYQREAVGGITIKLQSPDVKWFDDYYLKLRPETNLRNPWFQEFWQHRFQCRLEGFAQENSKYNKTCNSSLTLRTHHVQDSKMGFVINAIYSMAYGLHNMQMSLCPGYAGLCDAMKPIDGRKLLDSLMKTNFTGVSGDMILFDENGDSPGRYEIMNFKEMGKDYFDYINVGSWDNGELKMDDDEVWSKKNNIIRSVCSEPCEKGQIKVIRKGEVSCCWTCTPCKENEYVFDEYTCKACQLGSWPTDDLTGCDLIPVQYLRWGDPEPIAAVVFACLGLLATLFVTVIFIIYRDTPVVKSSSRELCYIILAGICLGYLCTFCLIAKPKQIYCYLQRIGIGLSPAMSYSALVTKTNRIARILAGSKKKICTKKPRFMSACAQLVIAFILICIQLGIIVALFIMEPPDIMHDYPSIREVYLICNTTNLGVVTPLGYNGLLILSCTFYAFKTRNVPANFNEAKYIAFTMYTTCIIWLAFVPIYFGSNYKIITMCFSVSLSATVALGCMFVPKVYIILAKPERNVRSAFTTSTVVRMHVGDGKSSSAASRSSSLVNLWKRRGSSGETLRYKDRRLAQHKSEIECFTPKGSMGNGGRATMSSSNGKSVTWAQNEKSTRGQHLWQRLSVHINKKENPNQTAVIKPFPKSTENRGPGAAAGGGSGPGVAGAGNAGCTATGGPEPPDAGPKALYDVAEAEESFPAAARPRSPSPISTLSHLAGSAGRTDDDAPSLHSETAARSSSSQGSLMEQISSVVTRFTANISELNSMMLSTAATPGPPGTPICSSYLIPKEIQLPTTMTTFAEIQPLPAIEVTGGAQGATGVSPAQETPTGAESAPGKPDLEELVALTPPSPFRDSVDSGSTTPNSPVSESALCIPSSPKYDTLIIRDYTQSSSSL", "test": "rat mGlu5 calcium mobilization assay", "assay_type": "cell-based"}, "[1]": {"test": "Mouse IP PK time course study", "assay_type": "in vivo, male CD-1 mice", "conditions": "mice; IP 30 mg/kg", "procedure,_shortened": "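Tissue distribution was run in parallel under the same conditions, with brain and plasma taken at 30 min to give Kp and Kp,uu. Unbound brain concentration was estimated from these exposures combined with fraction unbound from equilibrium dialysis.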"}, "[2]": {"test": "Rat IP PK time course study", "assay_type": "in vivo, male Sprague-Dawley rats", "conditions": "rats; IP 10 mg/kg", "procedure,_shortened": "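Male Sprague-Dawley rats received a single 10 mg/kg IP dose, with 2 animals per time point. Plasma was followed over time for Tmax, Cmax and AUC. Brain and plasma were taken at 15 min to give Kp and Kp,uu. Unbound brain concentration was estimated from these exposures combined with fraction unbound from equilibrium dialysis.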"}, "[3]": {"tested_on": "68 clinically relevant targets", "test": "radioligand binding assay panel of 68 clinically relevant targets", "conditions": "10 μM; significant = greater than or equal to 50% inhibition of binding", "procedure,_shortened": "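Test compound was screened at a single 10 μM concentration for displacement of radioligand binding at each panel target. Inhibition of binding of at least 50% was counted as a significant response.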"}, "Rat IV PK": {"test": "Rat IV PK", "assay_type": "in vivo, male Sprague-Dawley rats", "conditions": "male, Sprague-Dawley, plasma, 0.2 mg/kg", "procedure,_shortened": "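Male Sprague-Dawley rats were dosed IV with 2 animals per time point. The plasma concentration–time profile gave half-life, plasma clearance and steady-state volume of distribution.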"}, "[4]": {"tested_on": "remaining six members of the mGlu family", "test": "mGlu selectivity fold-shift experiments on orthosteric agonist CRC", "assay_type": "cell-based"}, "369 kinases": {"tested_on": "369 kinases", "test": "kinase panel of 369 kinases", "assay_type": "biochemical", "conditions": "10 μM"}}, "data": [{"compound": "C[C@H](Nc1ncnc2c1nn1ccccc21)C1CC1", "note": "[Compound 12]", "values": [{"measurement": "mGlu1 pIC50 (± SEM)", "setting": "rat mGlu1", "result": "< 4.5"}]}, {"compound": "CCC(C)(C)Nc1ncnc2c1nn1ccccc21", "note": "[Compound 19]", "values": [{"measurement": "mGlu1 NAM activity (in words)", "setting": "rat mGlu1", "result": "only a weak mGlu1 NAM, inhibiting the glutamate response only at the top concentration tested"}]}, {"compound": "CC(C)(C)CCNc1ncnc2c1nn1ccccc21", "note": "[Compound 18]", "values": [{"measurement": "mGlu5 NAM potency relative to mGlu1 NAM activity", "setting": "rat mGlu5; rat mGlu5 vs rat mGlu1", "result": "approximately ten-fold less"}]}, {"compound": "C[C@H]1CC[C@H](Nc2nc(N)nc3c2nn2ccccc32)CC1", "note": "[Compound 41]", "values": [{"measurement": "mGlu1 NAM activity (in words)", "setting": "rat mGlu1", "result": "weak mGlu1 NAM activity"}]}, {"compound": "CC1(C)CCC(Nc2ncnc3c2nn2ccccc32)CC1", "note": "[Compound 29, N-(4,4-dimethylcyclohexyl)pyrido[1′,2′:1,5]pyrazolo[4,3-d]pyrimidin-4-amine]", "values": [{"measurement": "estimated unbound brain concentration", "setting": "[1]", "result": "approximately 100 nM"}, {"measurement": "mGlu5 pIC50 (± SEM)", "setting": "rat mGlu5; Calcium mobilization assay, rat mGlu5, NAM", "result": "6.89 ± 0.29"}, {"measurement": "estimated unbound brain concentration", "setting": "[2]", "result": "approximately 100 nM"}, {"measurement": "number of the 68 targets with no significant responses", "setting": "[3]", "result": 62}, {"measurement": "Vd", "setting": "Rat IV PK", "result": 3.1, "unit": "L/kg"}, {"measurement": "effect on the orthosteric agonist concentration-response curve (fold-shift)", "setting": "[4]; 10 μM, remaining six mGlus", "result": "no significant effects were observed"}, {"measurement": "selectivity for the group I mGlu receptors", "setting": "[4]; versus remaining six mGlus", "result": "> 75", "unit": "fold"}, {"measurement": "number of kinases of 369 inhibited more than 50%", "setting": "369 kinases", "result": "eight"}]}, {"compound": "CC(C)Nc1nc(N[C@H]2CC[C@H](C)CC2)c2nn3ccccc3c2n1", "note": "[Compound 44]", "values": [{"measurement": "mGlu1 pIC50 (± SEM)", "setting": "rat mGlu1", "result": "< 4.5"}]}, {"compound": "CN(C)c1nc(N[C@H]2CC[C@H](C)CC2)c2nn3ccccc3c2n1", "note": "[Compound 43]", "values": [{"measurement": "mGlu1 pIC50 (± SEM)", "setting": "rat mGlu1", "result": "< 4.5"}]}, {"compound": "CNc1nc(N[C@H]2CC[C@H](C)CC2)c2nn3ccccc3c2n1", "note": "[Compound 42]", "values": [{"measurement": "mGlu1 pIC50 (± SEM)", "setting": "rat mGlu1", "result": "< 4.5"}]}]}
